Assay results collected from several papers.
Protocols differ between the studies behind these lines.
CDK4 with cyclin D1: Cyclin-dependent kinase 4, with cyclin D1 (CDK4, Homo sapiens, UniProt P11802)
CDK4: Cyclin-dependent kinase 4 (CDK4, Homo sapiens, UniProt P11802)
CDK4 with cyclin D3: Cyclin-dependent kinase 4, with cyclin D3 (CDK4, Homo sapiens, UniProt P11802)

CS(=O)(=O)CCNCc1ccc(-c2ccc3ncnc(Nc4ccc(OCc5cccc(F)c5)c(Cl)c4)c3c2)o1
remaining signal (CDK4 with cyclin D1; cell-free assay; 0.5 µM): 94.8%

O=C(c1ccc(Br)cc1)[C@H]1Cc2c(cc([N+](=O)[O-])cc2[N+](=O)[O-])[C@@H](O)[C@@]12C(=O)Nc1ccccc12
inhibition (CDK4; cell-free assay, inhibitor, TR-FRET; 1 µM): 29.5%

O=C(Nc1cnn(-c2csc(C(=O)NC3COC3)c2)c1)Nc1c(F)cccc1Cl
remaining activity (CDK4 with cyclin D3; enzyme activity, inhibitor; 5 µM): 79.4%

Cc1cnn2ncc(-c3ccnc(N(C)C)n3)c2c1
remaining binding (CDK4 with cyclin D3; binding; 1 µM): 83%

O=C1Nc2ccc(Cl)cc2C1=Cc1cc(Cl)c(O)c(Cl)c1
remaining signal (CDK4 with cyclin D1; cell-free assay; 0.5 µM): 94.7%

CN(C)c1ncnc(-c2ccc3nc(Nc4cc(CN5CCN(C(=O)CC(F)(F)F)CC5)ccn4)[nH]c3c2)c1Cl
remaining binding (CDK4; cell-free assay, competition with immobilised ligand; 1 µM): 83%

O=C(Nc1cnn(-c2csc(C(=O)NC3COC3)c2)c1)Nc1ccccc1Cl
remaining activity (CDK4 with cyclin D3; enzyme activity, inhibitor; 5 µM): 98.2%

C[C@@H]1CCN(C(=O)CC#N)C[C@@H]1N(C)c1ncnc2[nH]ccc12
remaining signal (CDK4 with cyclin D1; cell-free assay, inhibitor; 0.5 µM): 94.1%

COc1ccnn2ncc(-c3ccnc(N(C)C)n3)c12
remaining binding (CDK4 with cyclin D3; binding; 1 µM): 69%

O=C(c1ccccc1)[C@H]1Cc2c(cc([N+](=O)[O-])cc2[N+](=O)[O-])[C@@H](O)[C@@]12C(=O)Nc1ccccc12
inhibition (CDK4; cell-free assay, inhibitor, TR-FRET; 1 µM): 39.5%

CNC(=O)Nc1ccc2c(c1)[C@@]1(CC2)OC(=O)N(CC(=O)N(Cc2ccc(F)cc2)[C@@H](C)C(F)(F)F)C1=O
remaining binding (CDK4; cell-free assay, competition with immobilised ligand; 1 µM): 73%

CN1CC(Oc2cnc(C#N)cc2-c2ccn3nc(NC(=O)C4CC4)cc3c2)C1
inhibition (CDK4 with cyclin D3; enzyme activity, inhibitor; 1 µM): -9%

CCC(=N\O)/C(C)=C/c1ccc(F)cc1
remaining binding (CDK4 with cyclin D3; cell-free assay, competition with immobilised ligand; 1 µM): 74%

C[C@H]1CCN(c2nccc(-c3cnn4ncccc34)n2)C1
remaining binding (CDK4 with cyclin D3; binding; 1 µM): 62%

O=C(NCc1ncc(C(F)(F)F)cc1Cl)c1ccc2c(c1)C1(CCS(=O)(=O)CC1)[C@H](C1CC1)N2S(=O)(=O)c1ccc(F)cc1
remaining binding (CDK4 with cyclin D3; cell-free assay, competition with immobilised ligand; 1 µM): 88%

COc1ccc(OC)c2c(=S)c3ccccc3[nH]c12
remaining signal (CDK4 with cyclin D3; cell-free assay; 0.5 µM): 95.5%

CO[C@@H](C)c1c(Nc2ccc([C@H](N(C)C(=O)C3CCS(=O)(=O)CC3)C(F)(F)F)cc2)cnc2cc(Cl)nn12
remaining binding (CDK4 with cyclin D1; cell-free assay, competition with immobilised ligand; 1 µM): 100%

COc1ccc(C(=O)[C@H]2Cc3c(cc([N+](=O)[O-])cc3[N+](=O)[O-])[C@H](O)[C@]23C(=O)Nc2ccccc23)cc1
inhibition (CDK4; cell-free assay, inhibitor, TR-FRET; 1 µM): 18.4%
